Measurements pooled from the literature.
Protocols differ between the studies behind these lines.
Route: oral

SMILES	species	sample	dose	notes	bioavailability [%]
N#Cc1ccc(-c2ccc(C[C@@H](C#N)NC(=O)C3(N)CCOCC3)cc2)cc1	Sprague-Dawley rat	plasma	3 mg/kg		92
COCCOC(=O)C1=C(C)NC(C)=C(C(=O)OC(C)C)C1c1cccc([N+](=O)[O-])c1 (stereo not shown)	male Sprague-Dawley rat	plasma	12 mg/kg		21.9
N#C[C@]1(CO)O[C@@H](n2cnc3c(=O)[nH]c(N)nc32)C[C@@H]1O	male Sprague-Dawley rat	plasma	1 mg/kg		~70
O=C(Nc1cc(F)c(F)c(F)c1)c1ccc(F)c(S(=O)(=O)NCc2cccc(B(O)O)c2)c1	male Sprague-Dawley rat	plasma	20 mg/kg		2.85
COCCOc1cc(CC2CCN(CCc3ccc4c(c3)C(=O)CCO4)CC2)ccc1Br.O=S(=O)(O)c1ccccc1	male rat	plasma	10 mg/kg		7.3
CN1CCC(COc2cnc(-c3cccc(Cn4nc(-c5cccc(C#N)c5)ccc4=O)c3)nc2)CC1	male Sprague-Dawley rat	plasma	20 mg/kg		56
Cn1cc(-c2cc(N3CCCCS3(=O)=O)ccc2Oc2ccc(F)cc2F)c2c(F)c[nH]c2c1=O	Sprague-Dawley rat	plasma	3 mg/kg		20 to 30
Oc1c(-c2cccnc2)cnn1-c1ccccn1	rat	plasma	30 mg/kg		35
COc1nc2[nH]c(C(F)(F)F)nc2nc1Nc1ccc(OC(F)(F)F)cc1F	Sprague-Dawley rat	serum	5 mg/kg		100
Cc1cc(C(=O)O)nc(N2C[C@H]3C[C@@H](c4ccccc4C(F)(F)F)C[C@H]3C2)n1	Sprague-Dawley rat	plasma	12.7 µmol/kg	single dose	> 100
Oc1c(-n2ccnn2)cnn1-c1cc(N2CCOCC2)ncn1	male rat	plasma	5 mg/kg		34
CC1(C)CCN(c2c(C#N)c(=O)[nH]c3cccnc23)CC1	male Wistar rat	plasma			61
COc1ccc2c(=O)oc3c(OC)cc(CC(O)CN(C)C)c4c(=O)oc1c2c34 (stereo not shown)	rat	plasma			~37
CNC(=O)c1cccc(-c2ccc([C@@H](O)[C@H]3O[C@H](CO)[C@@H](O)[C@H](O)[C@@H]3O)c(C)c2)c1	male Sprague-Dawley rat	plasma	10 mg/kg	single dose	1.95
CCc1cc(OC)c2nccc(N3CCc4c(cc(Cn5ccnc5)cc4-c4cn(C)nc4C(F)(F)F)C3=O)c2c1	male Sprague-Dawley rat	plasma	50 mg/kg		65
CCOC(=O)[C@@]12C[C@@H]1[C@@H](n1ccc3c(NC)nc(C#Cc4ccc(Cl)s4)nc31)[C@H](O)[C@@H]2O	male Sprague-Dawley rat	plasma	3 mg/kg		92.3
